Consider 41 compounds from ChEMBL document CHEMBL3272013, “Synthesis and biological evaluation of substituted 2,2'-oxybis(propionic acid) derivatives and related compounds” (1976).

Common to all, as to assay type: functional
Experiment [1] deals with Rattus norvegicus. Briefly: Hypolipidemic activity in albino Wistar Royal Hart rat assessed as change in plasma cholesterol level at 120 mg/kg, po for 3 days. Put shortly: (§1)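 Male albino Wistar Royal Hart rats (160–180 g) were kept 7 days on drug-free ground Purina Lab Chow, then grouped six per group. Compound was given orally, once daily, for 3 or 6 days. Controls received no compound. Rats were anesthetized with sodium hexobarbital and bled from the carotid artery. Serum (1.0 ml) went into 9.0 ml 2-propanol with zeolite-copper hydroxide/Lloyd reagent, shaken 1 h. Cholesterol and triglyceride were autoanalyzed on the same sample. Change is given as % of control.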

The subject of experiment [2] is Rattus norvegicus. Description: Hypolipidemic activity in albino Wistar Royal Hart rat assessed as change in plasma triglyceride level at 120 mg/kg, po for 3 days. Put shortly:
as §1

In experiment [3] the test system is Rattus norvegicus. Briefly: Hypolipidemic activity in albino Wistar Royal Hart rat assessed as change in plasma cholesterol level at 60 mg/kg, po for 6 days. The method in brief: as §1
In experiment [4] the test system is Rattus norvegicus. Briefly: Hypolipidemic activity in albino Wistar Royal Hart rat assessed as change in plasma triglyceride level at 60 mg/kg, po for 3 days. The method in brief: as §1
The test system of experiment [5] is Rattus norvegicus. Briefly: Hypolipidemic activity in albino Wistar Royal Hart rat assessed as change in plasma triglyceride level at 250 mg/kg, po for 6 days. Put shortly:
as §1

For experiment [6], the system named is Rattus norvegicus. Briefly: Hypolipidemic activity in albino Wistar Royal Hart rat assessed as change in plasma cholesterol level at 250 mg/kg, po for 6 days. Put shortly:
as §1

The test system of experiment [7] is Rattus norvegicus. Description: Hypolipidemic activity in albino Wistar Royal Hart rat assessed as change in plasma cholesterol level at 250 mg/kg, po for 3 days. The method in brief:
as §1

Experiment [8] concerns Rattus norvegicus. Briefly: Hypolipidemic activity in albino Wistar Royal Hart rat assessed as change in plasma triglyceride level at 250 mg/kg, po for 3 days. Put shortly:
as §1

Experiment [9] has as its system Rattus norvegicus. Description: Hypolipidemic activity in albino Wistar Royal Hart rat assessed as change in plasma triglyceride level at 300 mg/kg, po for 6 days. The method in brief:
as §1

Experiment [10] has as its system Rattus norvegicus. Description: Hypolipidemic activity in albino Wistar Royal Hart rat assessed as change in plasma cholesterol level at 300 mg/kg, po for 6 days. The method in brief: as §1
Experiment [11] has as its system Rattus norvegicus. Briefly: Hypolipidemic activity in albino Wistar Royal Hart rat assessed as change in plasma triglyceride level at 60 mg/kg, po for 6 days. The method in brief: as §1
Experiment [12] concerns Rattus norvegicus. Description: Hypolipidemic activity in albino Wistar Royal Hart rat assessed as change in plasma cholesterol level at 120 mg/kg, po for 6 days. The method in brief:
as §1

In experiment [13] the test system is Rattus norvegicus. Briefly: Hypolipidemic activity in albino Wistar Royal Hart rat assessed as change in plasma triglyceride level at 120 mg/kg, po for 6 days. The method in brief:
as §1

Experiment [14] concerns Rattus norvegicus. Description: Hypolipidemic activity in albino Wistar Royal Hart rat assessed as change in plasma cholesterol level at 60 mg/kg, po for 3 days. The note with it: in the assay text read “for 6 days” for “for 3 days”. The method in brief:
as §1

Experiment [15] has as its system Rattus norvegicus. Briefly: Hypolipidemic activity in albino Wistar Royal Hart rat assessed as change in plasma cholesterol level at 30 mg/kg, po for 6 days. The method in brief:
as §1

In experiment [16] the test system is Rattus norvegicus. Briefly: Hypolipidemic activity in albino Wistar Royal Hart rat assessed as change in plasma triglyceride level at 30 mg/kg, po for 6 days. Put shortly: as §1
Where [17] appears, read: in the assay text read “for 3 days” for “for 6 days”.

Where “and” joins values, the source holds several entries; their conditions need not be identical. Identical values can stand only once.

With `CC1(C)OC(c2ccccc2)(c2ccc(Cl)cc2)/C(=N\O)C1=O` (centres undefined), the Activity in [1] is reported as -6%; in experiment [2], -29%.

Take `CC1(C)OC(c2ccccc2)(c2ccc(Cl)cc2)C2OC21` (centres undefined): the Activity in experiment [1] (120 mg/kg) is -11% and -12%.

Consider `CN1CCC(O)(/C=C\C(C)(C)O)CC1.Cl`, for which the figures for the Activity in experiment [1] and in experiment [2] were -4% and -10%, respectively.

Consider `CC1(C)CN(Cc2ccc(Cl)cc2)CC(c2ccccc2)(c2ccccc2)O1`, for which the Activity in [1] was 12%; in experiment [2], -45%.

With `CC(C)(O)C#CC(C)(O)c1ccc(Cl)cc1` (centres undefined), the figures for the Activity in experiment [1] and in [2] were 11% and 6%, respectively.

For `CC1(C)OC(c2ccccc2)(c2ccccc2)C(=O)N(Cc2ccc(Cl)cc2)C1=O`, the Activity in experiment [1] is on record as -9%; in experiment [2], -16%.

Turning to `O=C(c1ccccc1)N1CCC(O)(/C=C\C2(O)CCN(C(=O)c3ccccc3)CC2)CC1`, the Activity in [1] was -3%; in [2] it was 27%.

`CC1(C)OC(c2ccccc2)(c2ccccc2)C(=O)N(c2ccccc2)C1=O`: the Activity in experiment [1] was -6%; in experiment [2], 8%.

Take `CC1(C)CN(Cc2ccccc2)CC(C)(C)O1`: the values for the Activity in [1] and in experiment [2] were -14% and 9%, respectively.

Regarding `COC(=O)C(C)(C)OC1(C(=O)OC)CCCCC1`, the Activity is -8% in experiment [1] and 8% in [2].

Regarding `OC1(CCC(O)(c2ccccc2)c2ccccc2)CCCCC1`, the Activity in experiment [1] is given as -5%; in [2], 74%.

For the compound `CC1(C)OC(c2ccccc2)(c2ccccc2)C(=O)N(Cc2ccccc2)C1=O`, the results for the Activity in experiment [3] (setting [17]) and in experiment [4] were -9% and -7%, respectively.

With `CC(C)(O)C#CC(O)(c1ccccc1)c1ccc(Cl)cc1` (centres undefined), the Activity in experiment [1] is given as 48%; in experiment [2], 3%.

As to `CC(=O)N1CCC2(CC1)CCC(C)(C)O2`, the figures for the Activity in experiment [5] and in [6] were -39% and -11%, respectively.

Take `CC1(C)OC(C)(C)C(=O)N(Cc2ccc(Cl)cc2)C1=O`: the Activity was -3% in [1] and 50% in [2].

Regarding `CC1(C)CN(Cc2ccc(Cl)cc2)CC(C)(C)O1`, the Activity in experiment [1] is on record as -3%; in experiment [2] it was -10%.

Regarding `CC(C)(OC(C(=O)O)(c1ccccc1)c1ccc(Cl)cc1)C(=O)O` (centres undefined), the Activity in experiment [1] is 6%; in [2], 33%.

Turning to `CC(=O)N1CCC(O)(/C=C\C(C)(C)O)CC1`, the values for the Activity in [1] and in experiment [2] were 21% and 92%, respectively.

For `CN1CCC(O)(C#CC2(O)CCN(C)CC2)CC1`, the Activity stood at 19% in experiment [1] and 43% in experiment [2].

On to `CC1(C)OC(c2ccccc2)(c2ccc(Cl)cc2)C(=O)N(Cc2ccccc2)C1=O` (centres undefined), for which the figures for the Activity in experiment [5] and in experiment [6] were -4% and -7%, respectively.

`CC(=O)N1CCC(O)(CCC(C)(C)O)CC1`: the results for the Activity in experiment [1] and in [2] were -7% and -22%, respectively.

`CN1CCC(O)(C#CC(C)(C)O)CC1`: the Activity in experiment [1] is 20%; in [2] it was 86%.

On to `CC(C)(OC(C(=O)O)(c1ccccc1)c1ccccc1)C(=O)O`, for which the Activity is listed as -11% in experiment [1] and 8% in experiment [2].

Turning to `COC(=O)C(C)(C)OC(C)(C(=O)OC)c1ccc(Cl)cc1` (centres undefined), the Activity in experiment [1] worked out at 29%; in [2], 9%.

Regarding `CN1CCC(O)(CCC2(O)CCN(C)CC2)CC1`, the Activity in experiment [1] is on record as -4%; in experiment [2], 29%.

On to `CC1(C)CN(Cc2ccccc2)CC(c2ccccc2)(c2ccccc2)O1.Cl`, for which the Activity in [1] is reported as 0%; in experiment [2] it was -15%.

In the case of `CN1CCC(O)(/C=C\C2(O)CCN(C)CC2)CC1`, the results for the Activity in experiment [7] and in experiment [8] were -17% and -28%, respectively.

As for `CCOC(=O)C(C)(C)Oc1ccc(Cl)cc1` [CLOFIBRATE], the Activity is on record as -49% in experiment [9] and -34% in experiment [10].

Consider `CC1(C)OC(c2ccccc2)(c2ccccc2)/C(=N\O)C1=O`, for which the Activity was -6% in experiment [1] and -19% in experiment [2].

On to `CC1(C)OC(C)(c2ccccc2)C2OC21` (centres undefined), for which the Activity is listed as -6% in experiment [5] and -11% in experiment [6].

On to `CC1(C)C=CC(c2ccncc2)(c2ccc(Cl)cc2)O1` (centres undefined), for which the Activity in experiment [1] is 32%; in experiment [2], -65%.

On to `CC(OC1(C(=O)O)CCCCC1)(C(=O)O)c1ccccc1` (centres undefined), for which the values for the Activity in [1] and in experiment [2] were 28% and -2%, respectively.

`CC(C)(OC(C)(C)C(=O)O)C(=O)O`: the values for the Activity in [1] and in experiment [2] were 4% and -32%, respectively.

For the compound `COC(=O)C(C)(C)OC(C)(C(=O)OC)c1ccccc1` (centres undefined), the Activity in experiment [1] is given as 0%; in experiment [2], -3%.

For the compound `CC(C)(CNCc1ccc(Cl)cc1)OC(C)(C)CNCc1ccc(Cl)cc1.Cl`, the Activity was -9% in experiment [11]; -15% in experiment [12]; -64% in [13]; -77% in experiment [5]; -7% in experiment [6]; -25% in [14].

On to `CC1(C)OC(c2ccncc2)(c2ccc(Cl)cc2)C2OC21` (centres undefined), for which the Activity in [3] (60 mg/kg) was -8% and -6%.

Consider `CC1(C)OC(C)(C)C(=O)N(Cc2ccccc2)C1=O`, for which the Activity was determined as 35% in experiment [1] and 51% in experiment [2].

For the compound `CC1(C)C=CC(c2ccccc2)(c2ccc(Cl)cc2)O1` (centres undefined), the results for the Activity in [3] (setting [17]) and in experiment [4] were -11% and -17%, respectively.

`CC1(C)C=CC(C)(c2ccccc2)O1` (centres undefined): the Activity in [1] is -7%; in experiment [2], 27%.

On to `CN1CCC(OC(=O)C(Oc2ccc(Cl)cc2)Oc2ccc(Cl)cc2)CC1` [LIFIBRATE], for which the Activity in experiment [15] is listed as -30%; in experiment [16], -50%.

Take `CC(C)(O)C#CC(O)(c1ccncc1)c1ccc(Cl)cc1` (centres undefined): the Activity is reported as 30% in experiment [1] and 34% in [2].
